PLCb3 inh: human PLC-beta3 inhibitors, primary screen, biochemical, fluorescence; 1-phosphatidylinositol 4,5-bisphosphate phosphodiesterase beta-3 (Homo sapiens), Q01970; 370,000 tested, 0.18% active; Purified PLC-beta3, fluorogenic substrate; inhibition, % at 12.2 µM; AID 720704, 2013;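 note: 0% = median of compound wells on plate and 100% = full blocker control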
proCasp3 act: activators of human procaspase-3 D3A mutant, primary screen, biochemical, absorbance, PC-3 D3A mutant, single concentration; recombinant procaspase-3 D3A, Ac-DEVD-pNA absorbance 405 nm; activation, % at 8.5 µM; 330,000 tested, 0.11% active;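 active = activation above the mean of all tested compounds plus 3 SD, cut at about 21% in these data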;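 note: 0% = DMSO alone and 100% = DMSO wells spiked with extra 5 µM PC-3 D3A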
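Technique: 405 nm absorbance of p-nitroaniline, reads at 0 and 120 min; Test system: Procaspase-3 D3A mutant; Incubation: 1 h enzyme-compound preincubation, then 2 h substrate reaction, 25 °C; Repeats: singlicate, each compound tested once; Benchmarks: low control DMSO wells, high control DMSO plus 5 µM PC-3 D3A.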
PLCg1 inh: PLC-gamma1 enzyme inhibitors, primary screen, biochemical, fluorescence, purified enzyme | 1-phosphatidylinositol 4,5-bisphosphate phosphodiesterase gamma-1 (Homo sapiens), P19174 | fluorogenic substrate | inhibition, % at 12.2 µM | 370,000 tested, 0.84% active | AID 720700, 2013; in the data active = inhibition above about 9.5%
procasp7 counter: procaspase-7 activators, primary screen, counter-screen for procaspase-3 activator project, biochemical, absorbance, HTS, human; Caspase-7 (Homo sapiens), P55210; recombinant procaspase-7, Ac-DEVD-pNA absorbance 405 nm; D23A/D198A/D206A triple mutant, cannot self-cleave; scale: DMSO 0, 5 µM enzyme 100; activation, % at 8.5 µM; 330,000 tested, 0.093% active;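 active = percent activation above the screen-wide mean plus 3 SD, cut at about 25% in these data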
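Test system: Procaspase-7 triple mutant (PC-7 D3A). Also added: Ac-DEVD-pNA substrate, 400 µM as added. Schedule: 1 h enzyme–compound preincubation and 2 h substrate reaction, both 25 °C. Signal: p-Nitroaniline absorbance at 405 nm, read at 0 and 120 min. Control set: low DMSO alone, high DMSO plus 5 µM PC-7.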
HGIII-sPLA2 inh: human group III sPLA2 inhibitors, primary screen, biochemical, QFRET, BODIPY PC-A2 liposome substrate | QFRET BODIPY PC-A2 liposome hydrolysis, fluorescence | inhibition, % at 12.2 µM | 370,000 tested, 0.56% active | AID 743126, 2013;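 active = inhibition above mean plus 3 SD of compounds lying within the high and low control bounds, cut at about 19% in these data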;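 note: 0% = median of test compound wells and 100% = no enzyme DMSO wells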
Target sequence (Q9NZ20 whole entry, looked up): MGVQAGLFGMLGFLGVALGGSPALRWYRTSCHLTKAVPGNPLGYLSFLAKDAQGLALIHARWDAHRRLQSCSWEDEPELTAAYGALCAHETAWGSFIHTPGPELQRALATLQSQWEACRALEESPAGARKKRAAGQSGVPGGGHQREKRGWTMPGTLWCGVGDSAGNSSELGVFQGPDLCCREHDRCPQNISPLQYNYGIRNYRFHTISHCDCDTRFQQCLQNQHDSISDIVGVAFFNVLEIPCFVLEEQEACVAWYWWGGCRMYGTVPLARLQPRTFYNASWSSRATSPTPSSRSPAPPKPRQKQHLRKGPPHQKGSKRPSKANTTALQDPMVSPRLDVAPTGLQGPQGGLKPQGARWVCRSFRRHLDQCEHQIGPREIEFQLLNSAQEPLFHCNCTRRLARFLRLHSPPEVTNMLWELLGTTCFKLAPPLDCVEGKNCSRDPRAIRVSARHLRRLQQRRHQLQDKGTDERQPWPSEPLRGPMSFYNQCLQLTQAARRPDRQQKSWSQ
PLCg1 ctr: PLC-gamma1 enzyme inhibitors, counter-screen for PLC-beta3 inhibitor project, biochemical, fluorescence; shares compounds with PLCg1 inh; purified PLC-gamma1, fluorogenic substrate; inhibition, % at 12.3 µM; 3,300 tested, 3.1% active; in the data active = inhibition above about 9.5%
PLCbeta3 conf: PLC-beta3 inhibitor confirmation, biochemical, fluorescence, purified enzyme; shares compounds with PLCg1 inh; fluorogenic substrate fluorescence; inhibition, % at 12.3 µM; 3,300 tested, 1% active; AID 743261, 2014
Starred values were filed as active, the others as inactive; x = no result given. The list is not random: actives were taken first. Their share in the collection is about 1.6%. Cut-off read from the data, not from the text of the source, unless noted: active = inhibition above about 11%; inactive = the rest.

SMILES	PLCb3 inh	proCasp3 act	PLCg1 inh	procasp7 counter	HGIII-sPLA2 inh	PLCg1 ctr	PLCbeta3 conf
C=CCn1c(-c2csc(-c3ccc(Cl)cc3)n2)n[nH]c1=S	8	-10	9.8*	-4	2	-11	-10
COc1cccc(C(=O)NC2CC3CCCC(C2)N3CC(=O)Nc2ccc(N(C)C)cc2)c1 (stereo unspecified)	5	4	11*	-6	1	-4	0
CN(Cc1ccccc1)C(=O)c1cccnc1	-11	2	0	0	10	x	x
COC(=O)CN1CC(=O)N(c2ccccc2)C1=S	-3	2	10*	6	-29	0	-5
COCCCNC(=O)C[C@@H]1C[C@@]2(C(=O)OC)CCCCC=C2N(Cc2cccc3ccccc23)C1=O	3	x	2	x	-10	x	x
CCCn1c(N)c(C(=O)CSc2nc3ccccc3c(=O)n2Cc2ccccc2)c(=O)[nH]c1=O	-5	7	1	6	1	x	x
COc1ccc(NC(=O)C(OC)c2ccccc2)cc1Cl (stereo unspecified)	1	5	-3	4	6	x	x
Cc1ccc(F)cc1NC(=O)CCOc1ccccc1	11*	-1	11*	7	-1	5	4
CCOC(=O)c1c(C)[nH]c(C)c1S(=O)(=O)N(C)Cc1ccco1	-3	-3	11*	12	-2	0	-5
Cc1ccccc1NS(=O)(=O)c1ccc(C(=O)NCC2CCCO2)cc1 (stereo unspecified)	-2	6	-5	18	11	x	x
COCc1ccc(C(=O)NC2CCSc3ccccc32)cc1 (stereo unspecified)	1	-2	0	-6	0	x	x
CCOC(=O)CC[C@H](NC(=O)Cn1cc(C)c(=O)[nH]c1=O)C(=O)OCC	8	x	1	x	6	x	x
Cc1ccc(Nc2nc(Oc3ccc(=O)[nH]n3)nc(N(C)C)n2)cc1	3	4	10.0*	4	4	-8	-1
COC(=O)c1ccc(CNCC(O)COc2ccc(-c3ccccc3)cc2)cc1 (stereo unspecified)	-5	5	1	-1	-10	x	x
CCC(NC(=O)NC1CCCCC1)c1ccccc1 (stereo unspecified)	12*	5	9.5*	11	10	-4	0
COc1ccccc1CCNC(=O)C(=O)NCC1OCCN1S(=O)(=O)c1cc(F)ccc1F (stereo unspecified)	-21	-6	-8	5	-7	x	x
O=C(O)C1CCCCC1C(=O)Nc1cc(C(F)(F)F)ccc1Cl (stereo unspecified)	-4	3	10.0*	9	6	-3	-6
O=C1C(NS(=O)(=O)c2cccs2)=C(N2CCOCC2)C(=O)c2ccccc21	-2	-3	9.8*	5	9	-10	-6
C=CCn1c(SCC(=O)Nc2ccccc2-c2ccccc2)nnc1-c1ccc(Cl)cc1	-7	x	10*	x	-11	-7	-4
Cn1c(SCC(=O)c2c(N)n(C)c(=O)n(C)c2=O)nnc1-c1ccccc1	3	14	15*	5	3	-6	-1
NC(=NCCc1c[nH]c2ccccc12)NC(=O)c1ccc(Cl)cc1	-1	7	10.0*	-19	-107	-5	-4
COCCCNC(=O)C[C@H]1C[C@H](C(=O)N2CCCCC2)[C@@]2(CCc3ccccc3)c3[nH]c4ccc(Cl)cc4c3CCN2C1=O	-1	-9	2	17	12	x	x
COc1ccccc1N1CCN(C(=O)C(C)CS(=O)(=O)c2ccc3c(c2)NC(=O)CS3)CC1 (stereo unspecified)	-4	2	7	1	-17	x	x
Cc1ccc(S(=O)(=O)c2ccc(Cl)cc2)cc1S(=O)(=O)N1CCN(C)CC1	0	8	1	1	-16	x	x
CN(C)S(=O)(=O)c1ccc(NC(=O)CN2CCN(C(c3ccccc3)c3ccccc3)CC2)cc1	1	-2	11*	3	3	-1	-1
SMILES	PLCb3 inh	proCasp3 act	PLCg1 inh	procasp7 counter	HGIII-sPLA2 inh	PLCg1 ctr	PLCbeta3 conf
CCC(C)n1c(SCC(=O)NCc2ccco2)nnc1-c1cccc(S(=O)(=O)N2CCOCC2)c1 (stereo unspecified)	3	-6	12*	-3	3	-8	-6
O=C(CCOc1ccccc1)Nc1ccccc1F	x	-6	x	4	x	x	x
Cc1cccc(C)c1NC(=O)CN(C)C(=O)CC1CC2CCC1C2 (stereo unspecified)	-6	10	-1	3	7	x	x
CN(C)c1ccc(N/C(N)=N/c2nc(C(F)(F)F)cc(C(F)(F)F)n2)cc1	-2	8	-2	1	11	x	x
O=S1(=O)c2ccc(Br)cc2OC[C@@H](c2ccccc2)N1Cc1cn(Cc2ccccc2)nn1	5	x	0	x	-1	x	x
CCN1CCN(S(=O)(=O)c2cccc3nsnc23)CC1	13*	-64	5	6	0	-3	2
O=C(c1c(F)cccc1F)N1CCN(CCOc2ccccc2)CC1	-5	1	-1	10	1	x	x
COc1ccc(CNC(=O)C(CC(C)C)NC(=O)c2ccccc2C)cc1 (stereo unspecified)	-2	3	4	-3	1	x	x
CC[C@]12c3[nH]c4ccc(Cl)cc4c3CCN1C(=O)[C@@H](CC(=O)NCCN1CCOCC1)C[C@@H]2C(=O)N1CCN(C(=O)c2ccco2)CC1	10	3	13*	21	4	-8	-2
CCc1nc2c(OCCC3CCCCC3)cccn2c1N(C)C(=O)c1ccc(C)cc1	3	x	10*	x	18	4	3
O=C1N[C@@H](Cc2cn(S(=O)(=O)c3ccccc3)c3ccccc23)C(=O)N[C@H]1Cc1ccccc1	8	0	3	-6	-3	x	x
CC1CCN(C(=S)NC(=O)c2ccccc2)CC1	3	12	4	-8	13	x	x
Cc1ccc(S(=O)(=O)c2ccc(Cl)cc2)cc1S(=O)(=O)NC(C)C(=O)O (stereo unspecified)	-2	1	10*	7	15	-6	-3
O=C1OCCC1Sc1nnc(-c2cccnc2)n1-c1ccccc1F (stereo unspecified)	1	-5	1	2	2	x	x
Cc1ccc2nc3n(c(=O)c2c1)-c1ccccc1C(=O)NC3Cc1ccc(O)cc1 (stereo unspecified)	5	2	10*	4	-12	-6	-7
COc1ccc2c(OC)cc(=O)n(C)c2c1	3	3	13*	-2	4	-7	-5
O=C1NC(Cc2ccccc2)c2nc3ccc(F)cc3c(=O)n2-c2ccccc21 (stereo unspecified)	-1	-8	0	1	1	x	x

Screens (PubChem BioAssay)
